Series [1] deals with Rattus norvegicus. Description: Mean Chlorine excretion in rats when compound administered at 160 mg/kg po and vehicle dosed at 594.07 umol/kg. Type of series: ADME, organism-based. Also noted: dose 160 mg/kg, route oral. The following applies: in vivo. The essentials: (§1)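 Male Sprague-Dawley rats (HC/CFY, 175-200 g), no food or water for 18 h before and during the test. Single gavage dose (2.5-160 mg/kg; vehicle 1% carboxymethyl cellulose/0.1% Tween 80, 0.5 mL/100 g bw), then distilled water 2.5 mL/100 g bw po. Individual metabolic cages, 6 h urine. K+ by flame photometry, Cl- colorimetric, as mequiv/6 h/kg bw; unpaired Student t-test vs control.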

In series [2] the test system is Rattus norvegicus. Description: Mean Chlorine excretion in rats when compound administered at 0 mg/kg po and vehicle dosed at 0 umol/kg. Type of series: ADME, organism-based. Also noted: dose 0 mg/kg, route oral. The following applies: in vivo.
Series [3] relates to Rattus norvegicus. The series is described as follows: Mean potassium excretion in rats when compound administered at 40 mg/kg po and vehicle dosed at 148.52 umol/kg. Type of series: ADME, organism-based. Also noted: dose 40 mg/kg, route oral. The following applies: in vivo. In short, it runs like this: as §1
Series [4] relates to Rattus norvegicus. Description: Urinary sodium 4 hr after the compound was administered 100 mg/kg po in rat. Format: ADME, organism-based, Urine. The following applies: in vivo. Also noted: dose 100 mg/kg, route oral. The essentials: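 Onset and duration study in fasted, water-loaded male Sprague-Dawley rats housed two per metabolic cage, six pairs per group. Single oral dose given, then water 2.5 mL/100 g po. Urine volume and sodium (flame photometry) measured over 0-1, 1-2, 2-3, 3-4 and 4-6 h intervals. Mean values compared with vehicle by Student t-test.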

Series [5] deals with Rattus norvegicus. Description: Mean potassium excretion in rats when compound administered at 10 mg/kg po and vehicle dosed at 37.13 umol/kg. Format: ADME, organism-based. Also noted: dose 10 mg/kg, route oral. The following applies: in vivo. In short, it runs like this: as §1
The species named for series [6] is Rattus norvegicus. The series is described as follows: Mean urinary output in rats (Control/Drug treatment value); value 24.2/47.6. Type of series: ADME, organism-based, Urine. The following applies: in vivo. The essentials:
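Water-loaded male Sprague-Dawley rats (HC/CFY, 175-200 g), eight per group, deprived of food and water 18 h. Single oral gavage of 20-25 mg/kg (some 10 mg/kg) in 1% CMC/0.1% Tween 80, then distilled water 2.5 mL/100 g bw po. Cumulative urine over 6 h in metabolic cages; mean mL/6 h/kg bw vs vehicle group.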

Series [7] concerns Rattus norvegicus. Description: Mean sodium excretion in rats when compound administered at 40 mg/kg po and vehicle dosed at 148.52 umol/kg. Also noted: dose 40 mg/kg, route oral. Format: ADME, organism-based. The following applies: in vivo. The essentials:
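Male Sprague-Dawley rats (HC/CFY, 175-200 g) fasted and water-deprived 18 h before and during the test. Dosed by gavage at 2.5-160 mg/kg in 1% carboxymethyl cellulose/0.1% Tween 80, 0.5 mL/100 g bw. Immediately hydrated with water (2.5 mL/100 g bw, po). Urine collected 6 h in metabolic cages; Na+ and K+ by flame photometry; mean mequiv/6 h/kg bw; nonpaired Student t-test.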

Series [8] relates to Rattus norvegicus. Description: Mean Chlorine excretion in rats when compound administered at 5 mg/kg po and vehicle dosed at 18.56 umol/kg. The following applies: in vivo. Also noted: dose 5 mg/kg, route oral. Format: ADME, organism-based. The essentials: as §1
The test system of series [9] is Rattus norvegicus. Description: Volume of urine 2 hr after the compound was administered 100 mg/kg po in rat. Format: ADME, organism-based. Also noted: dose 100 mg/kg, route oral. The following applies: in vivo. In short, it runs like this: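 Onset/duration protocol: male Sprague-Dawley rats (HC/CFY, 175-200 g), food and water withdrawn for 18 h before and during the test. Single gavage dose in 1% carboxymethyl cellulose/0.1% Tween 80 (0.5 mL/100 g bw), then distilled water load (2.5 mL/100 g bw po). Two rats per metabolic cage, six pairs per group. Urine collected at 0-1, 1-2, 2-3, 3-4 and 4-6 h; Na+ by flame photometry. Vehicle controls; nonpaired Student t-test.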

Series [10] relates to Rattus norvegicus. The series is described as follows: Post dosing time interval of maximum activity. Type of series: functional. The essentials:
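Interval of peak activity taken from timed urine collections (0-1, 1-2, 2-3, 3-4, 4-6 h) after a single oral dose in water-loaded fasted rats, […]. Urine volume and Na+ excretion followed over time.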

Series [11] relates to Rattus norvegicus. Description: Mean Chlorine excretion in rats when compound administered at 40 mg/kg po and vehicle dosed at 148.52 umol/kg. Format: ADME, organism-based. Also noted: dose 40 mg/kg, route oral. The following applies: in vivo. In short, it runs like this: as §1
In series [12] the test system is Rattus norvegicus. The series is described as follows: Mean urinary output in rats when compound administered at 10 mg/kg po and vehicle dosed at 37.13 umol/kg. Format: ADME, organism-based, Urine. Also noted: dose 10 mg/kg, route oral. The following applies: in vivo. In short, it runs like this: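 Water-loaded male Sprague-Dawley rats (HC/CFY, 175-200 g) fasted and without water for 18 h. Oral gavage of 2.5-160 mg/kg in 1% CMC with 0.1% Tween 80, then distilled water 2.5 mL/100 g po. Urine collected 6 h in metabolic cages, mean output in mL/6 h/kg bw. Unpaired Student t-test against vehicle; dose-response by linear regression.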

Series [13] in a line: Ratio of Na+ to K+ excretion at dose. Format: ADME. In short, it runs like this:
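Water-loaded fasted male Sprague-Dawley rats dosed orally in CMC/Tween 80 vehicle and hydrated with water 2.5 mL/100 g. Na+ and K+ in urine pooled over 6 h measured by flame photometry. Na+/K+ excretion ratio computed for each dose; Student t-test against control.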

Series [14] concerns Rattus norvegicus. Description: Mean Chlorine excretion in rats when compound administered at 10 mg/kg po and vehicle dosed at 37.13 umol/kg. Format: ADME, organism-based. Also noted: dose 10 mg/kg, route oral. The following applies: in vivo. In short, it runs like this:
as §1

The species named for series [15] is Rattus norvegicus. The series is described as follows: Dose required to produce increase in 50 % in urine production vs control groups. The following applies: Rattus norvegicus, Urine. Format: functional. In short, it runs like this: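 Male Sprague-Dawley rats (HC/CFY, 175-200 g), fasted and water-deprived 18 h before and during the test. Compound dosed by gavage in 1% carboxymethyl cellulose/0.1% Tween 80, then water load 2.5 mL/100 g bw po. Urine collected 6 h in metabolic cages; Na+ by flame photometry. Effective doses vs vehicle controls derived by linear regression of dose-response data.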

The values that follow come from ChEMBL document CHEMBL1125330, “N-substituted pyrazino[2,3-c][1,2,6]thiadiazine 2,2-dioxides. A new class of diuretics” (J Med Chem, 1992).

A word on the ED50: it is the midpoint of the dose-response relation. The low end stands for greater potency, the high end for weaker potency.

Molecules are shown by their SMILES.

Take `CCc1nc2c(nc1C)C(N)=NS(=O)(=O)N2CC`: the Cl- in the series with Rattus norvegicus [1] was 9.28 m equiv 6hr-1 kg-1 (body weight)-1; in the series with Rattus norvegicus [2], 1.02 m equiv 6hr-1 kg-1 (body weight)-1; in the series on Rattus norvegicus [8] it was 1.83 m equiv 6hr-1 kg-1 (body weight)-1; in the series on Rattus norvegicus [11], 6.37 m equiv 6hr-1 kg-1 (body weight)-1; in the series with Rattus norvegicus [14], 2.67 m equiv 6hr-1 kg-1 (body weight)-1. The K was 1.25 m equiv 6hr-1 kg-1 (body weight)-1 with Rattus norvegicus [3] and 0.72 m equiv 6hr-1 kg-1 (body weight)-1 with Rattus norvegicus [5]. Besides, the “Urinary Na+” value in the series on Rattus norvegicus [4] is given as 0.27 m equiv. The V is 2 in the series listed under Rattus norvegicus [6] and 32.6 ml 6hr-1 (kg of body weight)-1 in the series with Rattus norvegicus [12]. The Na with Rattus norvegicus [7] is on record as 3.63 m equiv 6hr-1 kg-1 (body weight)-1. In the series on Rattus norvegicus [9], this compound yielded a Urine volume of 8.7 mL. For the same compound, the Time with Rattus norvegicus [10] was 2 h. In addition, the Ratio in [13] was 2.43 [middle of 8 runs]. This compound displayed a median effective dose (ED50) in the series filed under Rattus norvegicus [15] of 9.17 mg/kg.
